ChEMBL document CHEMBL1147905, “Novel thyroid hormone receptor antagonists with an N-alkylated diphenylamine skeleton” (Bioorg Med Chem, 2007)
Active and inactive are the calls of the source. The rule behind the calls is not given here.

How the values were obtained:
Format in all cases: functional, cell-based
Settings in all cases: COS-1
[1] = target: T1, Thyroid hormone receptor alpha (Homo sapiens) (UniProt P10827); assay: Agonist activity at human thyroid hormone receptor alpha-1 expressed in COS1 cells by transactivation assay after 40 hrs
T1 sequence (whole entry): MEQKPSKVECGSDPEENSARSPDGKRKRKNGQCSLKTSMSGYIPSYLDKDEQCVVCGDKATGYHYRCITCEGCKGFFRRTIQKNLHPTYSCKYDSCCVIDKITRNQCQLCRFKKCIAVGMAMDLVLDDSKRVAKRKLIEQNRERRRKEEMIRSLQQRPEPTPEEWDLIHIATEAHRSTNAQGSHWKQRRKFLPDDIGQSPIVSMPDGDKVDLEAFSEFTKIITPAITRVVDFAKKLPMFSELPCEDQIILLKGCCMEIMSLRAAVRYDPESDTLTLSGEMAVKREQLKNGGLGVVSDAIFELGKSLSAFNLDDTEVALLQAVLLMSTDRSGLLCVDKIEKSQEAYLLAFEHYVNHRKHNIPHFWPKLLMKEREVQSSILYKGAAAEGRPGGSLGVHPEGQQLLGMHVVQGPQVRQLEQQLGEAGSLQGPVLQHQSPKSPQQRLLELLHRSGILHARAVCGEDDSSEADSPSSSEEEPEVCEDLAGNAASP
Summary of the method: (§1)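 COS-1 cells were seeded at 8 × 10⁴ per well in 5% FBS/DMEM and grown overnight at 37 °C, 5% CO₂. In serum-free DMEM with Lipofectamine 2000 they were transfected with pCMX-hTRα1 (α1) or pCDNA-hTRβ1 (β1) (100 ng), (TREpal)₃-TKLUC reporter (200 ng) and pCMVβ reference. After 4–5 h, charcoal-dextran FBS medium and compounds (final 0.5% EtOH) were added for 40 h. Read-out was luciferase normalised to β-galactosidase.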

[2] = target: T2, Thyroid hormone receptor beta (Homo sapiens) (UniProt P10828); assay: Antagonist activity at human thyroid hormone receptor beta-1 expressed in COS1 cells by transactivation assay after 40 hrs
T2 sequence (whole entry): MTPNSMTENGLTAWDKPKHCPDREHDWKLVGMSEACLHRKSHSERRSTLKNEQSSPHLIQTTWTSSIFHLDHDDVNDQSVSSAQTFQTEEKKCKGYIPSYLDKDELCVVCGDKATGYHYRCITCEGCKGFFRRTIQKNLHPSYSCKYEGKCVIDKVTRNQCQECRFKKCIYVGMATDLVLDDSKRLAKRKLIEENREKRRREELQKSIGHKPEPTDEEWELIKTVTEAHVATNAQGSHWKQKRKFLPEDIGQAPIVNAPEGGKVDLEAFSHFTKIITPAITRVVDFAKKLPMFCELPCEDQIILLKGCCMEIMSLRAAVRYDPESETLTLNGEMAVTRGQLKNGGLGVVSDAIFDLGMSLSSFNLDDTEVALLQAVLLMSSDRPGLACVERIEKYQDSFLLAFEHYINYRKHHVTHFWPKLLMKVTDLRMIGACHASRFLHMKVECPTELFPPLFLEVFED
Summary of the method: (§2)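 Same COS-1 transfection (pCMX-hTRα1 or pCDNA-hTRβ1 with (TREpal)₃-TKLUC and pCMVβ) and 40 h treatment in charcoal-dextran FBS medium, 0.5% EtOH final. Compounds were added alongside 3 × 10⁻⁹ M T₃. Luciferase was normalised to β-galactosidase and expressed as percent of the T₃-alone value (100%). Means ± SD, n = 3.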

[3] = target: T2, Thyroid hormone receptor beta (Homo sapiens); assay: Agonist activity at human thyroid hormone receptor beta-1 expressed in COS1 cells by transactivation assay after 40 hrs; summary of the method: as §1
[4] = target: T1, Thyroid hormone receptor alpha (Homo sapiens); assay: Antagonist activity at human thyroid hormone receptor alpha-1 expressed in COS1 cells by transactivation assay after 40 hrs; summary of the method: as §2

| Activity [1] | Activity [2] | Activity [3] | Activity [4] | Structure (SMILES) |
| --- | --- | --- | --- | --- |
| inactive | Active | inactive | Active | Cc1cc(CC2SC(=O)NC2=O)cc(C)c1N(CC1CCCCC1)c1ccc(O)c(C(C)C)c1 (stereo not drawn) |
| inactive | Active | inactive | Active | Cc1cc(CC2SC(=O)NC2=O)cc(C)c1N(Cc1ccccc1)c1ccc(O)c(C(C)C)c1 (stereo not drawn) |
| Active | inactive | Active | inactive | Cc1cc(CC2SC(=O)NC2=O)cc(C)c1N(C)c1ccc(O)c(C(C)C)c1 (stereo not drawn) |
| inactive | Active | inactive | Active | Cc1cc(CC2SC(=O)NC2=O)cc(C)c1N(CC1CC1)c1ccc(O)c(C(C)C)c1 (stereo not drawn) |
| inactive | Active | inactive | Active | Cc1cc(CC2SC(=O)NC2=O)cc(C)c1N(CC(C)C)c1ccc(O)c(C(C)C)c1 (stereo not drawn) |
| inactive | Active | inactive | Active | CCCCCCN(c1ccc(O)c(C(C)C)c1)c1c(C)cc(CC2SC(=O)NC2=O)cc1C (stereo not drawn) |
| inactive | Active | inactive | Active | CC(C)=CCN(c1ccc(O)c(C(C)C)c1)c1c(C)cc(CC2SC(=O)NC2=O)cc1C (stereo not drawn) |
